Experimental findings from ChEMBL document CHEMBL3797186, “Single Residue Substitutions That Confer Voltage-Gated Sodium Ion Channel Subtype Selectivity in the NaV1.7 Inhibitory Peptide GpTx-1” (J Med Chem, 2016) are described below.

Positions of bridges follow the written chain, without caps; N, C: chain ends. Non-standard residues stand in square brackets, D forms with d. Residues, ends and D or L forms follow the SMILES beside them. 1Nal = N[C@@H](Cc1cccc2ccccc12)C(=O)O

In experiment [1] the target is Sodium channel protein type 9 subunit alpha (Homo sapiens, UniProt Q15858). Kind of experiment: Inhibition of human Nav1.7 expressed in HEK293 cells assessed as inward peak current by ion-works quattro patch clamp electrophysiology method. Format: cell-based. A general note: The patch-clamp technique gives a direct electrical read-out from membranes.
In experiment [2] the target is Sodium channel protein type 5 subunit alpha (Homo sapiens, UniProt Q14524). The experiment can be described thus: Inhibition of human Nav1.5 expressed in HEK293 cells assessed as inward peak current by ion-works quattro patch clamp electrophysiology method. The class given is cell-based. An outline of the steps:
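Stable HEK293 line expressing human NaV1.5, recorded by population patch clamp on the IonWorks Quattro.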

The IC50 is the concentration that inhibits the measured activity by half.

Sequence of Sodium channel protein type 5 subunit alpha (Q14524 whole entry): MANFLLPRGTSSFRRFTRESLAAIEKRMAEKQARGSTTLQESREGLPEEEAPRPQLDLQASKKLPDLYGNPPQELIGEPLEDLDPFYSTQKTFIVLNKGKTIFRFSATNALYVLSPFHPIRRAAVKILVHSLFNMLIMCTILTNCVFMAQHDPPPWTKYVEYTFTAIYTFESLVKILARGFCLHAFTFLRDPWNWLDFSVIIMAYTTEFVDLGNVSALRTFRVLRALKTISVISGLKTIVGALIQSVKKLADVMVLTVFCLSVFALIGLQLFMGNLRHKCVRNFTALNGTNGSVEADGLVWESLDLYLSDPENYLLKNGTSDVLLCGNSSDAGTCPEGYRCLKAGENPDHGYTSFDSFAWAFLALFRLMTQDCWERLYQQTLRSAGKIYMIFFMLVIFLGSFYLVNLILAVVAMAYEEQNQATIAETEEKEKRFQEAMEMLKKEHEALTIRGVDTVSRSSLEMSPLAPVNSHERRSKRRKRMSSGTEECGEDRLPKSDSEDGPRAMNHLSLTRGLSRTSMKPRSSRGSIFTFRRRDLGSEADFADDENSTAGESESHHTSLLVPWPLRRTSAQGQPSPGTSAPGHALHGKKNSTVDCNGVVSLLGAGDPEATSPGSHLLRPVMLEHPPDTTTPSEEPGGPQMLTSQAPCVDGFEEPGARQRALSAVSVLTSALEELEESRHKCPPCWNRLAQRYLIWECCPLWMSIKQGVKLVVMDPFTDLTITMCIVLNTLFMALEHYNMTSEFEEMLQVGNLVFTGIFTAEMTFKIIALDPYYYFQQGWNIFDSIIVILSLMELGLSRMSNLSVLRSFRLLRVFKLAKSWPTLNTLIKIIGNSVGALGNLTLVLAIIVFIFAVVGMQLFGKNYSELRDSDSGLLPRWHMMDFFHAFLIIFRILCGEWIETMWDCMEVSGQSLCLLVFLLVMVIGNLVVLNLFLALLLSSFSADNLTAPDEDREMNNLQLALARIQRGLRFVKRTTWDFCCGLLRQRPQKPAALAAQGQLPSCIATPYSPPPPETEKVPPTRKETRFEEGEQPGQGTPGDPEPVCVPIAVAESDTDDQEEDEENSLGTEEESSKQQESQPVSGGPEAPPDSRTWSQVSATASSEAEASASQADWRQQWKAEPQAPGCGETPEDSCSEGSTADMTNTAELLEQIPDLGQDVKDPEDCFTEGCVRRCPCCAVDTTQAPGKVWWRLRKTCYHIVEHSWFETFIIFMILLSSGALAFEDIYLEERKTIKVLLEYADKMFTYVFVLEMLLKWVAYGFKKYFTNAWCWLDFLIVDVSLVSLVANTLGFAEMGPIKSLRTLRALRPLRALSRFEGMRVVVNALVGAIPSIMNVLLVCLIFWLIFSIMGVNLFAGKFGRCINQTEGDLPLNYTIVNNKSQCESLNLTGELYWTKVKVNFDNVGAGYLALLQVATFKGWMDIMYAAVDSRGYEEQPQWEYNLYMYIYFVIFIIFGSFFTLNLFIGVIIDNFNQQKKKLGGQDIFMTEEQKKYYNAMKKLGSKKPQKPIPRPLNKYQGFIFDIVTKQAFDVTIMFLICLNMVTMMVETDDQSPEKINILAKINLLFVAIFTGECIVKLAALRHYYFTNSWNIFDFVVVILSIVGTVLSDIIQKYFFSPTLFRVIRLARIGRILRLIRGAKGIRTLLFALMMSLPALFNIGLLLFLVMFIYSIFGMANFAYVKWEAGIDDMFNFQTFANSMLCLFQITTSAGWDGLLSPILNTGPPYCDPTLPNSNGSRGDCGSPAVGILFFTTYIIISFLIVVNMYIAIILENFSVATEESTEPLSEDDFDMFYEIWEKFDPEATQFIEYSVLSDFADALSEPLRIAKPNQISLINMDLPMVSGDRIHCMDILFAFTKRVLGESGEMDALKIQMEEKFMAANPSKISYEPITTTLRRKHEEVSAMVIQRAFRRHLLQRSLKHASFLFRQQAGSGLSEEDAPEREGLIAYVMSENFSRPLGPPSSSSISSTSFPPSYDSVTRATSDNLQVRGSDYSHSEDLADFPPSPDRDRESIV
Sequence of Sodium channel protein type 9 subunit alpha (Q15858 whole entry): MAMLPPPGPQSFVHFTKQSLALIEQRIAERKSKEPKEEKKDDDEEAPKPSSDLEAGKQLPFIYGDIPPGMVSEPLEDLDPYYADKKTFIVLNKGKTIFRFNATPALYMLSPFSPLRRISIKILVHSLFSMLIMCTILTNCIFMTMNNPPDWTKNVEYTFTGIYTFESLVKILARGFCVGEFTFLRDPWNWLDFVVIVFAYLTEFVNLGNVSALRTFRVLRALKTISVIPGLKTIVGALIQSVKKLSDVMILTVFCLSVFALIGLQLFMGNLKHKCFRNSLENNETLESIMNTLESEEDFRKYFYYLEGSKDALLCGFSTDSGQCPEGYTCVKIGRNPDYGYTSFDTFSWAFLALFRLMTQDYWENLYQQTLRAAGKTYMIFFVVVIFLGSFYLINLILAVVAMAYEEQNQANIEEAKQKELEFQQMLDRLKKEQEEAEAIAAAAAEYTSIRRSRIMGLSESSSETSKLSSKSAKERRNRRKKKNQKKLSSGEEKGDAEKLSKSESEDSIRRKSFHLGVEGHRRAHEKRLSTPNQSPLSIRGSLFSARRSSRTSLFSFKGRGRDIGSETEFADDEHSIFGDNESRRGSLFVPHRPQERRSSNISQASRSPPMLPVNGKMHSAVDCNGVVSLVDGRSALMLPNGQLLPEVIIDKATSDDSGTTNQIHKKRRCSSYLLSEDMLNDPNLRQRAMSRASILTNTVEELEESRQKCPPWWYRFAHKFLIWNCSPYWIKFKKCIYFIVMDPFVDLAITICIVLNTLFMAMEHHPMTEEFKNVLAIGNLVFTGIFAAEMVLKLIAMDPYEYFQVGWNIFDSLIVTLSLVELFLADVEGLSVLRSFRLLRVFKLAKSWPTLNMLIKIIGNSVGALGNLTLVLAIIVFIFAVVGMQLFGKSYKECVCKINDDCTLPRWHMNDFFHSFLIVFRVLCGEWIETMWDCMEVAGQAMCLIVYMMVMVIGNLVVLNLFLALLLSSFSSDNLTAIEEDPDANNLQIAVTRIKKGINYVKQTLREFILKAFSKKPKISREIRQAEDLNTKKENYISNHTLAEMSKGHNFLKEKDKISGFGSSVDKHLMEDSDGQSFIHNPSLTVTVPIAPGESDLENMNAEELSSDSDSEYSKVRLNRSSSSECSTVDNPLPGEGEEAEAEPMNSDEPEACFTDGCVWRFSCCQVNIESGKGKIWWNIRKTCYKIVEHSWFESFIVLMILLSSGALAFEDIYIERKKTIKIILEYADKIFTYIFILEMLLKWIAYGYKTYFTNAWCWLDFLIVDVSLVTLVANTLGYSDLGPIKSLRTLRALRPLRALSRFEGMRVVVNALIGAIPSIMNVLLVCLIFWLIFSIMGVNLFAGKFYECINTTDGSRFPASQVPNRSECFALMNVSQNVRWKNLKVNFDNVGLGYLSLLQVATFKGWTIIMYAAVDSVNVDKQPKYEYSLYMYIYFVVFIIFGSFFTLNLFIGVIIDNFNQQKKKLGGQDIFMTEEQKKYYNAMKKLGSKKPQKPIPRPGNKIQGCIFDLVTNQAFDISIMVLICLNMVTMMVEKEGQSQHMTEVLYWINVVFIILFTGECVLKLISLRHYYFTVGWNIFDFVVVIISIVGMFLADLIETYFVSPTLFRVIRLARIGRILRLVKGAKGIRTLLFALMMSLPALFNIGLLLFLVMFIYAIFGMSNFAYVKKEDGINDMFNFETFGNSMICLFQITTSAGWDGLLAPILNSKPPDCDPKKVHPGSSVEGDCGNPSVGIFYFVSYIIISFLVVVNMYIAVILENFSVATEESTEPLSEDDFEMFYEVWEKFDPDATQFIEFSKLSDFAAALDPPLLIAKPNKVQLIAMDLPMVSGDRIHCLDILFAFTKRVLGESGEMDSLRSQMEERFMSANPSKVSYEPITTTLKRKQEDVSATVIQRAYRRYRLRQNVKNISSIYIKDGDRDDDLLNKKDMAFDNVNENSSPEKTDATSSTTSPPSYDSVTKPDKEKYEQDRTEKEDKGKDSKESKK

As for `CC[C@H](C)[C@@H]1NC(=O)[C@@H]2CSSC[C@@H]3NC(=O)[C@H](C(C)C)NC(=O)[C@H](CC(C)C)NC(=O)[C@H](CC(N)=O)NC(=O)[C@@H]4CCCN4C(=O)[C@H](CCCNC(=N)N)NC(=O)[C@H](CSSC[C@H](NC(=O)[C@@H](N)CC(=O)O)C(=O)N[C@@H](CC(C)C)C(=O)NCC(=O)N[C@@H](Cc4ccccc4)C(=O)N[C@@H](CCSC)C(=O)N[C@@H](CCCNC(=N)N)C(=O)N[C@@H](CCCCN)C(=O)N2)NC(=O)[C@H](CSSC[C@@H](C(=O)N[C@@H](CCCCN)C(=O)N[C@@H](Cc2ccc(O)cc2)C(=O)N[C@H](C(=O)N[C@@H](Cc2ccccc2)C(N)=O)C(C)C)NC(=O)[C@H](Cc2c[nH]c4ccccc24)NC(=O)[C@H](CCCCN)NC(=O)[C@H](Cc2c[nH]cn2)NC(=O)[C@H]([C@@H](C)O)NC(=O)[C@H](CCCNC(=N)N)NC(=O)[C@H](CO)NC3=O)NC(=O)[C@H](CCCCN)NC(=O)[C@H](CC(=O)O)NC(=O)[C@H](CC(N)=O)NC(=O)[C@H](Cc2cccc3ccccc23)NC(=O)[C@@H]2CCCN2C1=O` (H-DCLGFMRKCIP[1Nal]NDKCCRPNLVCSRTHKWCKYVF-NH2; disulfide 2-17, 9-23, 16-30), the IC50 was 0.1 µM in experiment [1] and greater than 5 µM in experiment [2].
Turning to `CC[C@H](C)[C@@H]1NC(=O)[C@@H]2CSSC[C@@H]3NC(=O)[C@H](C(C)C)NC(=O)[C@H](CC(C)C)NC(=O)[C@H](CC(N)=O)NC(=O)[C@@H]4CCCN4C(=O)[C@H](CCCNC(=N)N)NC(=O)[C@H](CSSC[C@H](NC(=O)[C@@H](N)CC(=O)O)C(=O)N[C@@H](CC(C)C)C(=O)NCC(=O)N[C@@H](Cc4ccccc4)C(=O)N[C@@H](CCSC)C(=O)N[C@@H](CCCNC(=N)N)C(=O)N[C@@H](CCCCN)C(=O)N2)NC(=O)[C@H](CSSC[C@@H](C(=O)N[C@@H](CCCCN)C(=O)N[C@@H](Cc2ccc(O)cc2)C(=O)N[C@H](C(=O)N[C@@H](Cc2ccccc2)C(N)=O)C(C)C)NC(=O)[C@H](Cc2c[nH]c4ccccc24)NC(=O)[C@H](CCCCN)NC(=O)[C@H](CCC(=O)O)NC(=O)[C@H]([C@@H](C)O)NC(=O)[C@H](CCCNC(=N)N)NC(=O)[C@H](CO)NC3=O)NC(=O)[C@H](CCCCN)NC(=O)[C@H](CC(=O)O)NC(=O)[C@H](CC(N)=O)NC(=O)[C@H](CC(=O)O)NC(=O)[C@@H]2CCCN2C1=O` (H-DCLGFMRKCIPDNDKCCRPNLVCSRTEKWCKYVF-NH2; disulfide 2-17, 9-23, 16-30), the IC50 in experiment [1] and in experiment [2] was greater than 5 µM each time.
`CC[C@H](C)[C@@H]1NC(=O)[C@@H]2CSSC[C@@H]3NC(=O)[C@H](C(C)C)NC(=O)[C@H](CC(C)C)NC(=O)[C@H](CC(N)=O)NC(=O)[C@@H]4CCCN4C(=O)[C@H](CCCNC(=N)N)NC(=O)[C@H](CSSC[C@H](NC(=O)[C@@H](N)CC(=O)O)C(=O)N[C@@H](CC(C)C)C(=O)NCC(=O)N[C@@H](CCC(=O)O)C(=O)N[C@@H](CCSC)C(=O)N[C@@H](CCCNC(=N)N)C(=O)N[C@@H](CCCCN)C(=O)N2)NC(=O)[C@H](CSSC[C@@H](C(=O)N[C@@H](CCCCN)C(=O)N[C@@H](Cc2ccc(O)cc2)C(=O)N[C@H](C(=O)N[C@@H](Cc2ccccc2)C(N)=O)C(C)C)NC(=O)[C@H](Cc2c[nH]c4ccccc24)NC(=O)[C@H](CCCCN)NC(=O)[C@H](Cc2cnc[nH]2)NC(=O)[C@H]([C@@H](C)O)NC(=O)[C@H](CCCNC(=N)N)NC(=O)[C@H](CO)NC3=O)NC(=O)[C@H](CCCCN)NC(=O)[C@H](CC(=O)O)NC(=O)[C@H](CC(N)=O)NC(=O)[C@H](CC(=O)O)NC(=O)[C@@H]2CCCN2C1=O` (H-DCLGEMRKCIPDNDKCCRPNLVCSRTHKWCKYVF-NH2; disulfide 2-17, 9-23, 16-30): the IC50 in experiment [1] and in experiment [2] was greater than 5 µM in each case.
In the case of `CC[C@H](C)[C@@H]1NC(=O)[C@@H]2CSSC[C@@H]3NC(=O)[C@H](C(C)C)NC(=O)[C@H](CC(C)C)NC(=O)[C@H](CC(N)=O)NC(=O)[C@@H]4CCCN4C(=O)[C@H](CCCNC(=N)N)NC(=O)[C@H](CSSC[C@H](NC(=O)[C@@H](N)CC(=O)O)C(=O)N[C@@H](CC(C)C)C(=O)NCC(=O)N[C@@H](Cc4c[nH]c5ccccc45)C(=O)N[C@@H](CCSC)C(=O)N[C@@H](CCCNC(=N)N)C(=O)N[C@@H](CCCCN)C(=O)N2)NC(=O)[C@H](CSSC[C@@H](C(=O)N[C@@H](CCCCN)C(=O)N[C@@H](Cc2ccc(O)cc2)C(=O)N[C@H](C(=O)N[C@@H](Cc2ccccc2)C(N)=O)C(C)C)NC(=O)[C@H](Cc2c[nH]c4ccccc24)NC(=O)[C@H](CCCCN)NC(=O)[C@H](Cc2cnc[nH]2)NC(=O)[C@H]([C@@H](C)O)NC(=O)[C@H](CCCNC(=N)N)NC(=O)[C@H](CO)NC3=O)NC(=O)[C@H](CCCCN)NC(=O)[C@H](CC(=O)O)NC(=O)[C@H](CC(N)=O)NC(=O)[C@H](CC(=O)O)NC(=O)[C@@H]2CCCN2C1=O` (H-DCLGWMRKCIPDNDKCCRPNLVCSRTHKWCKYVF-NH2; disulfide 2-17, 9-23, 16-30), the IC50 in experiment [1] was 0.2 µM; in experiment [2], greater than 5 µM.
In the case of `CC[C@H](C)[C@@H]1NC(=O)[C@@H]2CSSC[C@@H]3NC(=O)[C@H](C(C)C)NC(=O)[C@H](CC(C)C)NC(=O)[C@H](CC(N)=O)NC(=O)[C@@H]4CCCN4C(=O)[C@H](CCCNC(=N)N)NC(=O)[C@H](CSSC[C@H](NC(=O)[C@@H](N)CC(=O)O)C(=O)N[C@@H](CC(C)C)C(=O)NCC(=O)N[C@@H](Cc4ccccc4)C(=O)N[C@@H](CCSC)C(=O)N[C@@H](CCCNC(=N)N)C(=O)N[C@@H](CCCCN)C(=O)N2)NC(=O)[C@H](CSSC[C@@H](C(=O)N[C@@H](CCCCN)C(=O)N[C@@H](Cc2ccc(O)cc2)C(=O)N[C@H](C(=O)N[C@@H](CCCCN)C(N)=O)C(C)C)NC(=O)[C@H](Cc2c[nH]c4ccccc24)NC(=O)[C@H](CCCCN)NC(=O)[C@H](Cc2cnc[nH]2)NC(=O)[C@H]([C@@H](C)O)NC(=O)[C@H](CCCNC(=N)N)NC(=O)[C@H](CO)NC3=O)NC(=O)[C@H](CCCCN)NC(=O)[C@H](CC(=O)O)NC(=O)[C@H](CC(N)=O)NC(=O)[C@H](CC(=O)O)NC(=O)[C@@H]2CCCN2C1=O` (H-DCLGFMRKCIPDNDKCCRPNLVCSRTHKWCKYVK-NH2; disulfide 2-17, 9-23, 16-30), the IC50 in experiment [1] and in experiment [2] was greater than 5 µM throughout.
Regarding `CC[C@H](C)[C@@H]1NC(=O)[C@H]2CSSC[C@H]3NC(=O)[C@H](C(C)C)NC(=O)[C@H](CC(C)C)NC(=O)[C@H](CC(N)=O)NC(=O)[C@@H]4CCCN4C(=O)[C@H](CCCNC(=N)N)NC(=O)[C@H](CSSC[C@H](NC(=O)[C@@H](N)CC(=O)O)C(=O)N[C@@H](CC(C)C)C(=O)NCC(=O)N[C@@H](Cc4ccccc4)C(=O)N[C@@H](CCSC)C(=O)N[C@@H](CCCNC(=N)N)C(=O)N[C@@H](CCCCN)C(=O)N2)NC(=O)[C@@H](CSSC[C@@H](C(=O)N[C@@H](CCCCN)C(=O)N[C@@H](Cc2ccc(O)cc2)C(=O)N[C@H](C(=O)N[C@@H](Cc2ccccc2)C(N)=O)C(C)C)NC(=O)[C@H](Cc2c[nH]c4ccccc24)NC(=O)[C@H](CCCCN)NC(=O)[C@H](C)NC(=O)[C@H]([C@@H](C)O)NC(=O)[C@H](CCCNC(=N)N)NC(=O)[C@H](CO)NC3=O)NC(=O)[C@H](CCCCN)NC(=O)[C@H](CC(=O)O)NC(=O)[C@H](CC(N)=O)NC(=O)[C@H](CC(=O)O)NC(=O)[C@@H]2CCCN2C1=O`, the 50% inhibitory concentration (IC50) is 0.97 µM in experiment [1] and greater than 5 µM in experiment [2].
